FLuc stim CS: FLuc activators, initial screening, artefact control for FLuc-dependent activation tests, biochemical, ATPlite luminescence. ATPlite luciferase biochemical, 10 min; 0 = ATP-free wells, 1 = DMSO control. activation factor at 10 µM. 200,000 tested, under 10 active. AID 1027, 2008;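 active = luciferase activation factor, scaled between plate controls, of at least 2 with compound at 10 µM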
Target sequence (P08659 whole entry, looked up): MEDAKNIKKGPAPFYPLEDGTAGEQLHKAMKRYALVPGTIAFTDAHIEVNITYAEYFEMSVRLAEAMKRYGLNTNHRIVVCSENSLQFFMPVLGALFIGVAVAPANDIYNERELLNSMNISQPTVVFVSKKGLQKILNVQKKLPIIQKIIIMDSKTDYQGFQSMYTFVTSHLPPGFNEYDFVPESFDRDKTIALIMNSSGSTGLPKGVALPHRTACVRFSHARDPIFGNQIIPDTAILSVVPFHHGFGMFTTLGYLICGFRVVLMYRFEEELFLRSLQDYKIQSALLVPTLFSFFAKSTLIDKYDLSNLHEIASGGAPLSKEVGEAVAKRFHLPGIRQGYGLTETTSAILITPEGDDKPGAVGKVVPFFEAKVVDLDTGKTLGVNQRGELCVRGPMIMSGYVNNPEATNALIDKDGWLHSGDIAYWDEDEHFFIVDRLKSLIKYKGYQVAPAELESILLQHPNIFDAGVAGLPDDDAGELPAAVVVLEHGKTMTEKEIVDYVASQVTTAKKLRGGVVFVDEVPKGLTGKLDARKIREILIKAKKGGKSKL
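Material: Luciferase/luciferin reagent mix | Doses: Test compounds dosed from 2 mM stocks in 100% DMSO | Timing: 10 min incubation after luciferase reagent addition, room temperature | Measured by: Luminescence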
STAT3 blocker: IL-6 driven STAT3 reporter inhibitors, primary screen, U3A cells, luciferase, luminescence, MLSCN library; IL-6 STAT3-luciferase reporter; host cell line lacks STAT1; inhibition, % at 5.5 µM; 0.89% of 190,000 active; AID 862, 2007;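 active = inhibition above the mean inhibition across all screened compounds plus 3 SD, cut at about 44% in these data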;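 note: 0% = DMSO only wells and 100% = 100 µM nifuroxazide control wells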
TRAIL sens C8: viability loss with TRAIL in NB7+C8 cells, primary screen, TRAIL sensitizer project, cell-based, ATPlite luminescence. 1% of 360,000 active. inhibition (viability loss, TRAIL sensitization), % at 10 µM. AID 624354, 2012;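 active = compounds causing at least 50% loss of cell viability in the single-dose screen, relative to plate controls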
PPC-1+TRAIL kill: compounds killing PPC-1 cancer cells with TRAIL present, primary screen, TRAIL potentiator project, ATPLite luminescence, uHTS | cell killing (% activity), % at 4 µM or 5 µM | AID 1443, 2008 | PPC-1 cells + TRAIL, ATPLite viability luminescence | 0.41% of 220,000 active;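 active = cell killing above 50% in the first pass at 4 µM, then a duplicate retest at 5 µM averaging 50% or more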;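 note: plate controls were cells with TRAIL plus DMSO for no effect and medium-only wells lacking cells for full effect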
FLuc inhib CS: firefly luciferase enzyme inhibitors, primary screen, artefact control for luciferase-based inhibitor screens, biochemical, luminescence, ATPLite; Luciferin 4-monooxygenase (Photinus pyralis), P08659; 10 min; inhibition, % at 10 µM; 1.5% of 200,000 active; AID 1006, 2008;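 active = inhibition above about 50% when tested at 10 µM, limit read from the data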
HSP90 inh: HSP90 inhibitors, primary screen, cell lysate, luminescence. Rabbit reticulocyte lysate, luciferase refolding luminescence, 3 h. inhibition, % at 5.6 µM. 0.91% of 290,000 active;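 active = inhibition above the screen-wide mean plus 3 SD, computed separately per campaign, cut at about 16% in these data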;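 note: 0% = DMSO wells and 100% = 60 µM geldanamycin wells; inhibitors lower the luminescence because luciferase stays unfolded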
The depositor's hits bear a star; . = no result given. Shown are actives, neighbours in structure and some others; about 2.2% of the full set was active somewhere.

SMILES	FLuc stim CS	STAT3 blocker	TRAIL sens C8	PPC-1+TRAIL kill	FLuc inhib CS	HSP90 inh
C(/CCc1ccccc1)=N\Nc1nc2ccccc2[nH]1	0.2	-6	18	14	84*	9
Cc1cc(C(=O)NC2CCCCC2)c(C)n1-c1ccc(F)cc1	0.5	-5	21	6	51*	0
CCOc1ccccc1CNC(=O)C1CCN(c2nnc(C)c3c(C)n(-c4ccc(C)cc4)nc23)CC1	.	.	71*	.	.	10
CC(=O)Nc1cccc(/C(C)=N/NC(=O)c2ccc3c(c2)OCO3)c1	0.2	15	49	37	75*	-3
CC(Sc1nnc(-c2ccncc2)n1C)C(=O)NCC1CCCO1 (configuration not stated)	.	.	-3	.	.	.
Cc1ccc(C)c(NC(=S)NC(NC(=O)Cc2cccc3ccccc23)C(Cl)(Cl)Cl)c1 (configuration not stated)	1	8	85*	18	-4	-4
O=C(Nc1ccc2ncccc2c1)c1cccc(Br)c1	.	.	9	.	.	-2
Cc1cccc(CS(=O)(=O)c2ncc(Cl)c(C(=O)Nc3nnc(C(C)C)s3)n2)c1	.	.	95*	.	.	5
Cc1cc(C)c(S(=O)(=O)c2ccccc2)c(OC(=O)c2c(Cl)cc(Cl)cc2Cl)n1	1	6	-5	8	-3	2
Cc1nn(-c2ccccc2)c(Cl)c1/C=N/NC(=O)c1ccn[nH]1	.	.	75*	.	.	17*
CCCN(C(=O)c1ccco1)c1nnc(-c2cccc(C)c2)s1	1	4	7	9	4	5
COc1cccc(C(=O)Nc2ccc(-c3nc4ccccc4o3)c(O)c2)c1	1.1	32	10	27	-8	-2
c1ccc(CNc2nc(-c3ccccn3)nc3ccccc23)cc1	.	.	8	.	.	3
CC(C)Cc1ccc(C(C)CC2=CCC(CN(C)C)C2=O)cc1 (configuration not stated)	.	.	91*	.	.	.
Cc1ccc(NC(=O)c2ccc3nsnc3c2)c(Cl)c1	.	.	58*	.	.	10
COc1ccc(NC(=O)CSc2ccc3nnc(-c4cccnc4)n3n2)cc1OC	.	.	16	.	.	-2
Cc1c(C)c2ccc(OCC(=O)N3CCOCC3)c(C)c2oc1=O	0.9	8	-3	5	8	-2
CCN1CCN(C2=C(NS(=O)(=O)c3ccccc3)C(=O)c3ccccc3C2=O)CC1	.	.	61*	.	.	1
N#CCSc1ccc(-c2nc3ccccc3[nH]2)cn1	0.4	8	18	32	58*	-1
O=C(Nc1cccc(Cl)c1Cl)c1csc([C@H]2C[C@H](O)[C@@H](CO)O2)n1	.	.	2	.	.	.
COc1cc(/C=N/Nc2ccccn2)ccc1OCC(C)C	0.8	-1	9	33	19	-1
O=[N+]([O-])c1cccc(C=NNc2ccc3ccccc3n2)c1O	.	.	57*	.	.	.
CC(C(=O)Nc1ccc2c(c1)OCO2)N(c1ccc(Cl)cc1)S(C)(=O)=O (configuration not stated)	0.9	-3	-13	5	8	-1
CC1(C)C(=O)C2(C(=O)NCc3ccccc3)CCC1C2 (configuration not stated)	1.1	-3	-4	-5	-11	17*
Cc1cc(C(=O)CSc2n[nH]c(N)n2)c(C)n1-c1ccccc1	0.4	-11	36	21	59*	2
SMILES	FLuc stim CS	STAT3 blocker	TRAIL sens C8	PPC-1+TRAIL kill	FLuc inhib CS	HSP90 inh
O=C1c2cccc(NCCCNCCO)c2C(=O)c2cccc(NCCCNCCO)c21	.	.	57*	.	.	.
COc1ccc(/C=N\Nc2ccccn2)c(OC)c1	.	.	12	.	.	-2
O=C1c2ccc(Cl)cc2S(=O)(=O)c2cccc(C(=O)N3CCN(c4ccc(Cl)cn4)CC3)c21	.	.	59*	.	.	.
Clc1ccc(-n2nnc(-c3nccs3)n2)cc1Cl	0.4	.	35	23	59*	6
COc1cc2ccccc2cc1C(=O)Nc1cc(C)ccn1	.	.	27	.	.	-3
Cc1ccc(C2=NN(C(=O)CCl)C(c3ccco3)C2)o1 (configuration not stated)	.	.	92*	.	.	-2
O=C1CCCCC(=O)[C@H](OC(=O)c2ccccc2)C[C@H](c2ccccc2)O1	.	.	67*	.	.	.
CC(C)n1cnc2c(NCc3ccccc3)cc(N[C@H](C)CO)cc21	.	.	60*	.	.	.
O=C(O/N=C1\CCCc2ccccc21)c1cccs1	0.1	3	-5	0	91*	-1
C=CCN1C(=O)C(=Cc2ccc3c(c2)CCC3)SC1=S	.	.	92*	.	.	.
COc1ccc(-c2noc(C3CCCN(C(=O)c4ccccc4)C3)n2)cc1 (configuration not stated)	.	.	-1	0	.	-5
COc1ccc(C(C)=O)cc1CN1C(=O)NC(c2ccccc2)(c2ccccc2)C1=O	.	.	12	.	.	2
Cc1cc(N2CCCCC2)n2nc(C)c(-c3ccccc3)c2n1	1	4	3	11	-1	-2
CC1CN(S(=O)(=O)c2ccc(C(=O)Nc3nc(-c4cc5ccccc5o4)cs3)cc2)CC(C)O1 (configuration not stated)	1.1	0	42	0	-11	-1
COc1ccc(Cc2nc3ccc(C(=O)N4CCN(C)C(C)C4)cc3o2)cc1OC (configuration not stated)	.	.	10	.	.	-2
O=C(Nc1ccccc1N1CCOCC1)c1cc2c(s1)CCCCC2	0.3	2	27	7	65*	1
CCOc1ccc2oc(C(=O)O)c(C)c2c1	.	.	-11	-3	.	1
O=C(NC(=S)Nc1nc2c(s1)CCCC2)c1ccc(C(=O)c2ccccc2)cc1	1	14	10	34	1	-2
O=C(O)Cc1sc(N/N=C\c2ccccc2)nc1-c1ccccc1	0.9	7	7	43	7	-1
Cc1ccc(Nc2nc(-c3cccs3)cs2)nc1	0.2	80*	65*	30	85*	17*
O=C(CN1CC(c2ccccc2)CC1=O)N/N=C/c1cc(Br)ccc1O (configuration not stated)	1	8	52*	34	-4	-6
CCCN1C(=O)C(=O)N(CC(=O)N2c3ccccc3NC(=O)CC2C)C1=O (configuration not stated)	.	.	-4	.	.	.
O=C(CCCc1ccccc1)NCCc1ccc(F)cc1	.	.	-3	.	.	1

Compound activity (PubChem BioAssay)
